# Assay results collected from several papers.
# Lines come from different studies, so protocols differ.
# DNA dC->dU-editing enzyme APOBEC-3B: DNA dC->dU-editing enzyme APOBEC-3B (Homo sapiens, UniProt Q9UH17)
# SLC6A2: Sodium-dependent noradrenaline transporter (SLC6A2, Homo sapiens, UniProt P23975)
# FPR1: fMet-Leu-Phe receptor (FPR1, Homo sapiens, UniProt P21462)
# NQO2: Ribosyldihydronicotinamide dehydrogenase [quinone] (NQO2, Homo sapiens, UniProt P16083)
SMILES,target,test,system,setting,inhibition [%]
Cc1ccc(Nc2nccc(N(C)c3ccc4c(C)n(C)nc4c3)n2)cc1S(N)(=O)=O,"Serine/threonine-protein kinase Chk2 (CHEK2, Homo sapiens, UniProt O96017, I157T)","enzyme activity, inhibitor",,0.3 µM,-1
OCC1OC(Oc2cc(O)cc(/C=C/c3ccc(O)cc3)c2)C(O)C(O)C1O (stereo not shown),DNA dC->dU-editing enzyme APOBEC-3B,"enzyme activity, inhibitor, fluorescence",,100 µM,31.5
Fc1ccc(C(c2ccc(F)cc2)c2nnnn2CCCCN2CCC(Cc3ccc(Cl)c(Cl)c3)CC2)cc1,SLC6A2,"transporter uptake, inhibitor",HEK293,1 µM,75.9
O=C(Oc1ccc2c(=O)c(-c3ccccc3)c(C(F)(F)F)oc2c1)c1cccs1,FPR1,"calcium signal, antagonist",,50 µM,90
Cc1c(COc2c(F)cc(F)cc2F)c2c(n1C)C(=O)C=C(NCCCN)C2=O,NQO2,"cell-free assay, inhibitor",,1 µM,97
CCN1CCN(Cc2ccc(NC(=O)c3ccc(C)c(Oc4ccnc5[nH]ccc45)c3)cc2C(F)(F)F)CC1,"Serine/threonine-protein kinase 10 (STK10, Homo sapiens, UniProt O94804)","target engagement in cells, inhibitor, chemoproteomics",Huh-7,10 µM,-64.9
COc1ccccc1-c1c(C)oc2cc(OC(=O)c3cccs3)ccc2c1=O,FPR1,"calcium signal, antagonist",,50 µM,100
CC(=O)N[C@H]1CSSC[C@@H](C(=O)N[C@H](Cc2c[nH]c3ccccc23)C(N)=O)NC(=O)[C@H](Cc2ccccc2)NC(=O)[C@H](CCCNC(=N)N)NC1=O,"Melanocortin receptor 4 (MC4R, Homo sapiens, UniProt P32245)","ligand displacement, radioligand",,"10 µM, 40 min",0
Clc1ccc(C(c2ccc(Cl)cc2)c2nnnn2CCCCN2CCC(c3ccccc3)CC2)cc1,SLC6A2,"transporter uptake, inhibitor",HEK293,1 µM,34
Oc1cccc(Nc2nc(-c3ccc(F)cc3F)cs2)c1,"Muscarinic acetylcholine receptor M5 (CHRM5, Homo sapiens, UniProt P08912)",cell-free assay,,10 µM,-24.9
CCN(Cc1ccccc1C(F)(F)F)C(=O)C1CCN(S(=O)(=O)c2ccc3[nH]ncc3c2)CC1,"Cysteinyl leukotriene receptor 1 (CYSLTR1, Homo sapiens, UniProt Q9Y271)","ligand displacement, radioligand",,10 µM,38
Clc1ccc(C(c2ccccc2)c2nnnn2CCCCN2CCN(CC=Cc3ccccc3)CC2)cc1 (stereo not shown),SLC6A2,"transporter uptake, inhibitor",HEK293,1 µM,50.4
Cc1c(COc2c(F)cc(F)cc2F)c2c(n1C)C(=O)C(NCCCN(C)C)=CC2=O,NQO2,"cell-free assay, inhibitor",,1 µM,73
Clc1ccc(C(c2ccc(Cl)cc2)c2nnnn2CCCCN2CCN(CCCc3ccccc3)CC2)cc1,SLC6A2,"transporter uptake, inhibitor",HEK293,1 µM,21.3
CCOC(=O)Oc1ccc2c(=O)c(-c3ccccc3OC)c(C(F)(F)F)oc2c1,FPR1,"calcium signal, antagonist",,50 µM,80
Nc1c(Cl)cccc1C(=O)Nc1ccccc1C(=O)O,"srtA (Staphylococcus aureus, UniProt Q2FV99)","enzyme activity, inhibitor",,200 µM,100
Fc1ccc(C(c2ccc(F)cc2)c2nnnn2CCCN2CCC(CCCc3ccccc3)CC2)cc1,SLC6A2,"transporter uptake, inhibitor",HEK293,1 µM,23.8
CC/C(=N\NC(=O)NCc1cccc(O)c1)c1ccc(O)c(C)c1O,"Fibroblast growth factor receptor 4 (FGFR4, Homo sapiens, UniProt P22455, N535K)","enzyme activity, inhibitor",,0.1 µM,3.1
COc1ccccc1-c1c(C)oc2cc(OC(=O)c3ccco3)ccc2c1=O,FPR1,"calcium signal, antagonist",,50 µM,100
O=C(O)C1OC(Oc2cc(O)c3c(=O)cc(-c4ccc(O)cc4)oc3c2)C(O)C(O)C1O (stereo not shown),DNA dC->dU-editing enzyme APOBEC-3B,"enzyme activity, inhibitor, fluorescence",,100 µM,41.2
c1ccc(CCC2CCN(CCCCn3nnnc3C(c3ccccc3)c3ccccc3)CC2)cc1,SLC6A2,"transporter uptake, inhibitor",HEK293,1 µM,82.8
O=C(Oc1ccc2c(=O)c(-c3ccccc3Cl)c(C(F)(F)F)oc2c1)c1cccs1,FPR1,"calcium signal, antagonist",,50 µM,100
Clc1ccc(C(c2ccccc2)c2nnnn2CCCCN2CCN(CCc3ccccc3)CC2)cc1 (stereo not shown),SLC6A2,"transporter uptake, inhibitor",HEK293,1 µM,47.6
COc1cc(/C=C/C(=O)CC(=O)/C=C/c2ccc(O)c(OC)c2)ccc1O,DNA dC->dU-editing enzyme APOBEC-3B,"enzyme activity, inhibitor, fluorescence",,100 µM,75.2
CCc1cc2c(=O)c(-c3nc4ccccc4n3C)c(C)oc2cc1OC(C)=O,FPR1,"calcium signal, antagonist",,50 µM,100
Fc1ccc(C(c2ccc(F)cc2)c2nnnn2CCCCN2CCC(Cc3ccccc3)CC2)cc1,SLC6A2,"transporter uptake, inhibitor",HEK293,1 µM,81
COc1ccccc1-c1c(C(F)(F)F)oc2cc(OC(=O)c3ccccc3)ccc2c1=O,FPR1,"calcium signal, antagonist",,50 µM,90
CNC(=O)c1cc(Oc2ccc(NC(=O)Nc3ccc(Cl)c(C(F)(F)F)c3)cc2)ccn1,"Serine/threonine-protein kinase Chk2 (CHEK2, Homo sapiens, UniProt O96017, R145W)","enzyme activity, inhibitor",,10 µM,0
